Drawing on ChEMBL document CHEMBL4513216, “Probing the Open Global Health Chemical Diversity Library for Multistage-Active Starting Points for Next-Generation Antimalarials” (ACS Infect Dis, 2020), this text covers cytotoxicity for 98 molecules.

The data set in a line: Toxicity liver stage against HepG2, at 10uM. Also on record: test concentration 10 uM, cell line HepG2-A16-CD81EGFP. The class given is cell-based. The conditions noted are these: human, HepG2-A16-CD81EGFP cells; read-out: INHIBITION
In a few lines: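 Uninfected HepG2-A16-CD81EGFP cells, 3 × 10^3 per well, 1536-well, plated on prespotted compound at 10 μM final, parasite-free screening media added to match infected plates; puromycin 10 μM positive, DMSO 0.5% negative; run in parallel with 48 h PbLuc assay at 37 °C, 5% CO2; viability by CellTiter-Glo luminescence, normalized to controls.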
As to `CCc1nnc(CN2CCOC(Cn3cccn3)C2)o1` (stereo not drawn), the cytotoxicity at 10 µM is -8.15%. On to `CCOC(=O)C1CCN(Cc2c(O)ccc3oc4c(c23)CCCC4)CC1`, for which the cytotoxicity at 10 µM is -1.2%. Take `CN1CCC(N(C)C(=O)c2cnc3c(cnn3C3CCCC3)c2)CC1`: the cytotoxicity at 10 µM was -26.9%.

On to `CN1CCCCc2c1nc1c(c2N)CCC1`, for which the cytotoxicity at 10 µM is 8.45%.

`c1csc(-c2nc(CN3CCOC(Cn4cncn4)C3)co2)c1` (stereo not drawn): the cytotoxicity at 10 µM is -11.8%. Turning to `Cc1cc(NCc2nnc3n2CCC3)n2nc(C)c(C)c2n1`, the cytotoxicity at 10 µM came to 1.16%. For `CCNC(=O)C1CCCN(c2ccc3ccc(F)cc3n2)C1` (stereo not drawn), the cytotoxicity at 10 µM is -1.69%. Turning to `NC(=O)N1CCC(NCc2cc(C(F)(F)F)ccc2Cl)CC1`, the cytotoxicity at 10 µM was -0.651%. On to `CCCN(Cc1nccn1C)C(=O)c1cc(C)nc(C)n1`, for which the cytotoxicity at 10 µM came to 2.37%. In the case of `CC(C)Oc1ccc(C(=O)N2CCCC2c2cnn(C)c2)cn1` (stereo not drawn), the cytotoxicity at 10 µM was -6.37%. For `Cc1nccn1[C@@H]1CC[C@@H](N(C)S(=O)(=O)c2ccccc2F)[C@H]1O`, the cytotoxicity at 10 µM came to 1.17%. Next, `CCCC(C)(C)NC(=O)c1ccc(CC2CC(=O)NC2=O)cc1` (stereo not drawn): -19.7%; `CCSc1ccccc1C(=O)N(CCOC)Cc1ccoc1`: 13.8%; `O=C(c1ccoc1)N1CCC2(C1)CN(c1ncccn1)C2`: -5.55%. To `CC(C)CN1CCC2(Cc3ccccc3NC2=O)C1` (stereo not drawn) belongs 6.86%; to `CCc1nccc(CN2CCC(CNC(=O)C3CCC(C)CC3)C2)n1` (stereo not drawn), -4.51%; to `Cc1cnc(NC(=O)NC(CCO)c2cccs2)s1` (stereo not drawn), 5.53%. `Cc1occc(=O)c1OCc1noc(C(=O)NC2CCCC2)n1`: the cytotoxicity at 10 µM turned out to be 0.618%. To `COc1ccc(N2CCOCC3(CCCN(c4cnccn4)C3)C2)cc1` (stereo not drawn) belongs 4.29%. In the case of `Cn1cccc1C(=O)N1CCC(c2nccn2Cc2ccncc2)CC1`, the cytotoxicity at 10 µM was -12%.

For the molecule `CSCCC(O)C(=O)N1CCCN(Cc2ccc(F)cc2)CC1` (stereo not drawn), the cytotoxicity at 10 µM worked out at 5.14%.

In the case of `COCCN1CCC2(CC1)CN(C(=O)c1ccco1)CCO2`, the cytotoxicity at 10 µM is -1.27%. Next, `CCc1cnccc1C(=O)NC1CCN(C(=O)C2CCCCC2)CC1`: 3.51%; `CC(C)c1ocnc1C(=O)NC1(c2cccc(F)c2)CCOCC1`: 6.81%; `Cc1nn(C)cc1C1CC(=O)Nc2c1cnn2C` (stereo not drawn): 2.8%. On to `COc1ccc(CNCCc2ccn(-c3ccccc3)n2)cc1O`, for which the cytotoxicity at 10 µM is -0.13%. Next, `COCCN1C(=O)CO[C@H]2CN(S(=O)(=O)c3ccccc3)C[C@H]21`: -0.843%; `CN(C)CCN(C)c1ccc(-c2nc(COc3ccccc3)no2)cn1`: 4.35%. On to `CCn1cncc1-c1nc2c([nH]1)CC(C)(C)CNC2=O`, for which the cytotoxicity at 10 µM came out at 7.51%. Turning to `Cc1nn(-c2ccc(C(=O)O)cc2)c2c1C(C(C)C)SCC(=O)N2` (stereo not drawn), the cytotoxicity at 10 µM is -3.58%. As to `Cc1ccccc1C(=O)N1CCOC2(CNCCOC2)C1` (stereo not drawn), the cytotoxicity at 10 µM is -16.5%.

As to `CC(NC(=O)Cc1cc2c(cc1Cl)OCCO2)c1ccncn1` (stereo not drawn), the cytotoxicity at 10 µM was -6.29%. Next, `Cc1cccc(CN2CCc3c(nc(N4CCCCC4C)[nH]c3=O)C2)n1` (stereo not drawn): -0.336%; `COc1ccc(F)c(F)c1CN1CC(=O)N(c2ccccc2C)CC1C` (stereo not drawn): -0.121%; `CSCC(=O)N1CCCN(c2ccncc2C)CC1`: -6.09%.

Consider `COC(=O)[C@@H](NC(=O)c1snnc1-c1ccc(OC)cc1)C(C)C`, for which the cytotoxicity at 10 µM came out at 4.96%.

Turning to `COc1ncccc1CNCc1cnc(N2CCOCC2)nc1`, the cytotoxicity at 10 µM was found to be 2.38%. With `Cc1cnc(C(C)(C)NC(=O)NCc2ccon2)s1`, the cytotoxicity at 10 µM is -6.75%.

Regarding `CN1CCOC[C@H]1c1nc(-c2ccccc2)c[nH]1`, the cytotoxicity at 10 µM was -7.24%. To `Cc1ccc(CNC(=O)NC(C)CCS(C)(=O)=O)cc1F` (stereo not drawn) belongs -146%; to `CCc1ccc(C(=O)N2CCC(N(C)C(=O)OC(C)(C)C)C2)o1` (stereo not drawn), -48%. As for `O[C@H]1[C@H](NCCc2cnccn2)c2ccccc2C12CCNCC2`, the cytotoxicity at 10 µM was -7.32%.

Take `CCN1CCC2(CCN(Cc3ccc(OC)cc3)CC2)C1=O`: the cytotoxicity at 10 µM was -0.0368%. To `CN(C)CCn1ccc2cc(NC(=O)NCc3ccon3)ccc21` belongs -2.51%; to `Cc1ccc(F)cc1C(=O)N1CCN(S(C)(=O)=O)[C@@H](C)C1`, -2.53%. To `CC(C)c1nnc2n1CC(CNc1cnc3ccccc3n1)CC2` (stereo not drawn) belongs -37.1%; to `CC(C)C1CN(C(=O)c2ccc(Cl)cn2)CCCN1CC1CC1` (stereo not drawn), 5.15%.

Take `CCN1CCCC1CNCc1cc2cc(C)c(C)cc2[nH]c1=O` (stereo not drawn): the cytotoxicity at 10 µM is -6.69%. Take `Cn1ccc(C(=O)NCc2cccc(N3CCCCC3=O)c2)cc1=O`: the cytotoxicity at 10 µM is -6.68%. Regarding `O=C(C1CC(=O)N(c2ccccc2Br)C1)N1CCC2(CC1)OCCO2` (stereo not drawn), the cytotoxicity at 10 µM amounted to 11.3%. Next, `COc1ccccc1C(C)Nc1ncc(C(N)=O)cc1Cl` (stereo not drawn): 8.74%; `COCc1nc(CN2CCOC(CN(C)c3cccnn3)C2)cs1` (stereo not drawn): 1.55%.

On to `CCCNC(=O)c1nn(CC)cc1Cl`, for which the cytotoxicity at 10 µM came out at 6.11%. Regarding `CCOc1ccnc(N2CCN(C(=O)c3cn[nH]c3C)CC2)n1`, the cytotoxicity at 10 µM came out at 3.54%. For the molecule `Cc1nccn1[C@@H]1CC[C@@H](NC(=O)Cn2c(C)nc3ccccc32)[C@H]1O`, the cytotoxicity at 10 µM was 2.41%. As to `CCN(CC)C(=O)c1ccn(COc2ccccc2)n1`, the cytotoxicity at 10 µM is -0.911%. Next, `NC(=O)C1CCCN(Cc2ccc(C(=O)Nc3cnns3)cc2)C1` (stereo not drawn): 13.7%.

With `O=C(NC[C@]12COC[C@H]1CN(Cc1ccco1)C2)c1ccccc1`, the cytotoxicity at 10 µM is -2.53%.

In the case of `O=C(NCc1ccccc1OCC1CC1)C1CCOC1` (stereo not drawn), the cytotoxicity at 10 µM worked out at 4.94%. To `Cc1cnn(CC2CCCN2Cc2nc3ccccc3nc2C)c1` (stereo not drawn) belongs -1.35%. Regarding `CCn1cnnc1CN(C)Cc1c[nH]nc1-c1ccc(F)cc1`, the cytotoxicity at 10 µM was -2.59%.

For `CC(C)Oc1ccc(CN2CCN3CCN(C)CC3C2)cc1CO` (stereo not drawn), the cytotoxicity at 10 µM is -3.42%.

In the case of `Cc1nn(CC(C)C)c(N(C)C)c1CNCCS(C)(=O)=O`, the cytotoxicity at 10 µM is 6.59%. Next, `Cc1nnc(CCNC(=O)C2CC(=O)N(C(C)(C)C)C2)s1` (stereo not drawn): -3.27%; `COc1cccc(CC(=O)N2CC[C@@H](OC)[C@@H]2Cc2cccnc2)c1`: 3.71%; `Fc1cccc(NCc2ncc[nH]2)c1`: -9.16%.

As to `NC(=O)CN1CCCC(c2nccnc2Oc2cccc(F)c2)C1` (stereo not drawn), the cytotoxicity at 10 µM is -17.1%. Take `Cc1nc(CNC(=O)NC2CCN(c3ncccc3Cl)C2)no1` (stereo not drawn): the cytotoxicity at 10 µM stood at 11.9%. Next, `CC(O)CN(CC(=O)NC(=O)NCC(F)(F)F)c1ccccc1` (stereo not drawn): 1.15%; `CCc1ccc(CCn2cnc(C#N)n2)cc1`: -0.224%. On to `CSc1cccc(CN(C)C(=O)Nc2nc(C)n(C)n2)c1`, for which the cytotoxicity at 10 µM is 2.78%.

`c1cnc2[nH]nc(C3CCN(Cc4ccsc4)CC3)c2c1`: the cytotoxicity at 10 µM is -27.3%.

In the case of `Cc1ccc(CC(=O)NCC(O)c2ccc(Cl)cc2Cl)cn1` (stereo not drawn), the cytotoxicity at 10 µM is -10.1%. Next, `CNC(=O)c1ncn2c1CN(CCC(C)C)S(=O)(=O)c1ccccc1-2`: -78.8%; `CN(CCc1ccccc1)c1cnn(CC(=O)N2CCOCC2)c(=O)c1`: 1.77%.

For `CC[C@@H](C)[C@H](NC(=O)NC1CCS(=O)(=O)C1)C(=O)NCc1ccncc1` (stereo partly drawn), the cytotoxicity at 10 µM is -2.56%. To `CC(CN1CCOCC1)n1cncc1-c1cnn(Cc2ccccc2)c1` (stereo not drawn) belongs 6.33%. With `Cc1ccoc1C(=O)N1C[C@@H](N2CCN(C)CC2)[C@H]2OCCC[C@H]21`, the cytotoxicity at 10 µM stood at 7.1%.

On to `c1ccc(-n2ccc(CNC3CCc4ncnn4C3)n2)cc1` (stereo not drawn), for which the cytotoxicity at 10 µM is -2.57%. To `O=C(CCCn1cncn1)N1CCC2(CCCN(CC3CC3)C2=O)C1` (stereo not drawn) belongs -0.611%; to `Cc1cc(CN(C)CCC(O)c2ccccc2)no1` (stereo not drawn), 0.238%; to `CN(Cc1ccc(-n2cccn2)cc1)C[C@@H]1CCCN2CCCC[C@H]12`, 0.537%. To `Cc1cc2n(n1)CCN(c1nc(N(C)C)nc3c1CCNC3)C2` belongs 0.94%; to `Cc1ccc(-c2ncc(C(=O)N3CCCC(CCN)C3)c(O)n2)cc1` (stereo not drawn), -7.98%.

On to `Cc1cccc(COC[C@@]23CCC[C@@H]2CN(C(=O)Cc2ccco2)C3)n1`, for which the cytotoxicity at 10 µM was -109%. In the case of `CC(NC(=O)C1CCCCC1)c1cc(O)nc(-c2cccnc2)n1` (stereo not drawn), the cytotoxicity at 10 µM came to 5.84%. To `CNC(=O)N1CCC2(COCc3c(C)nc(NCc4ccco4)nc32)C1` (stereo not drawn) belongs 11.2%; to `COc1cccc(-c2n[nH]cc2C(=O)NC(C)c2n[nH]c(C)n2)c1` (stereo not drawn), -6.26%; to `CN(Cc1cc(-c2cccnc2)no1)C(=O)C1CCCN1S(C)(=O)=O` (stereo not drawn), -2.54%. Next, `Cc1nc(C2CCN(C[C@H](C)CO)CC2)cc(N2CCOCC2)n1`: -9.3%; `O=c1[nH]c(NC2CCCC2)nc2nccc(-c3ccsc3)c12`: -12.1%; `CCn1c(C)nnc1SCCNC(=O)CC1CCc2ccccc21` (stereo not drawn): -1.26%. Next, `Cc1ccc(C(=O)N2CCCN(Cc3cscn3)CC2)o1`: -10.6%; `CCc1ncncc1C(=O)N1CCN(Cc2cscn2)CC1`: 0.512%; `O=S(=O)(Cc1ccccc1Cl)NCCCN1CCCC1`: -4.54%.

Turning to `Cc1cccc(C2(NCCCS(C)(=O)=O)CCCC2)c1`, the cytotoxicity at 10 µM turned out to be 1.3%.

As to `Cc1nn(CC(=O)n2cccn2)c(C)c1I`, the cytotoxicity at 10 µM was -11.5%.

With `O=C(NCC(F)(F)F)c1ccc(-n2cccn2)nn1`, the cytotoxicity at 10 µM is -8.35%.
